Structures are written as SMILES. Active and inactive are the calls of the source. The rule behind the calls is not given here. Some results are limits rather than exact numbers.

The species named for test [1] is Rattus norvegicus. Nature of the test: animal or person. Conditions: Sprague-Dawley, Plasma, po, 6 h, read-out: Inhibition.
For test [2], the system named is Rattus norvegicus. Nature of the test: Ex vivo inhibition of DPP4 in Sprague-Dawley rat plasma at 0.3 mg/kg, po after 9 hrs. It counts as functional. In outline:
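Male Sprague–Dawley rats, 6–7 weeks old, fasted at least 8 h, then given a single oral dose of 0.3 mg/kg in 0.5% methyl cellulose. Jugular vein blood was drawn before dosing and at 0.25–9 h after. Plasma was mixed with Gly-Pro-AMC (added as a 60 µM solution). The initial rate over the first 15 min was read at 37 °C (ex 355/em 460 nm). Inhibition is expressed as % of basal activity.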

The next test addresses Dipeptidyl peptidase 8 (Homo sapiens, UniProt Q6V1X1). Nature of the test: Inhibition of human DPP8.
For test [3], the system named is Rattus norvegicus. Nature of the test: Reduction of glucose level in Sprague-Dawley rat plasma at 1 mg/kg, po after 7 hrs by multiple glucose tolerance test. It is filed as functional, organism-based. More on the design: dose 1 mg/kg. In outline:
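Male SD rats (364–473 g), fasted at least 20 h, were dosed orally at −0.5 h with 1 mg/kg or with vehicle (0.5% methyl cellulose). Oral glucose, 1 g/kg, was given at 0 and 6 h. Tail vein plasma was taken at −0.08 to 8 h, stored at −80 °C, and assayed by glucose oxidase-peroxidase. Results are mean ± SEM (n = 7), compared with vehicle by Student's t test.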

Dipeptidyl peptidase 8, sequence (Q6V1X1 whole entry): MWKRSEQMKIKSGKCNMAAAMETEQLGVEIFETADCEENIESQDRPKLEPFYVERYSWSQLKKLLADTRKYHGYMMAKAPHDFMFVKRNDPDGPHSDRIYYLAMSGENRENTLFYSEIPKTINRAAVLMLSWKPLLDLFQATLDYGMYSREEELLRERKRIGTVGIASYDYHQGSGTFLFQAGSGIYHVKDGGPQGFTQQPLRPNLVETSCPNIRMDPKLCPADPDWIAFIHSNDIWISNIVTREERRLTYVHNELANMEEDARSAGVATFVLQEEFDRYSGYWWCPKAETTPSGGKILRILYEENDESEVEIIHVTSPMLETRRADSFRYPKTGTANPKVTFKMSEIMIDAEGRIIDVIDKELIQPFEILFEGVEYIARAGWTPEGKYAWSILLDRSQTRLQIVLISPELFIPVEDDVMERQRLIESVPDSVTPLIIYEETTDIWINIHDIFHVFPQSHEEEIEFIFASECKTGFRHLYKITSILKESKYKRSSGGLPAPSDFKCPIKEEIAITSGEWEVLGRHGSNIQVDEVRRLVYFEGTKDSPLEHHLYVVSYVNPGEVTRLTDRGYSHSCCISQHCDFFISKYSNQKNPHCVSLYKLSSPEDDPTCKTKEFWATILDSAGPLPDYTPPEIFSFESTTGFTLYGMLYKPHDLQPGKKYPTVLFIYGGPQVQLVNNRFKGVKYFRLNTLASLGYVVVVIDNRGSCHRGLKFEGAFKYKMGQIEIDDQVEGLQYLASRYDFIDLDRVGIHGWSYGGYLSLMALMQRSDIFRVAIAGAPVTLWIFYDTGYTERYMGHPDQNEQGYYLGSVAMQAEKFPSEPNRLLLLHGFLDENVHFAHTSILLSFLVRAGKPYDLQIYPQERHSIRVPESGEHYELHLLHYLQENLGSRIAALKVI

For the molecule `C#CCN(CC#N)C(=O)[C@@H]1C[C@H](C(=O)N(C)C)[C@H](C)N1`, the inhibition in vivo at 0.3 mg/kg in the test filed under Rattus norvegicus [1] is 18%.

In the case of `C[C@@H]1N[C@H](C(=O)N2CCC[C@H]2C#N)C[C@@H]1CC(=O)N(C)C`, the inhibition in vivo at 0.3 mg/kg in the test listed under Rattus norvegicus [1] came out at 40%.

For the molecule `CCN(CC#N)C(=O)[C@@H]1C[C@H](C(=O)N(C)C)[C@H](C)N1`, the inhibition in vivo at 0.3 mg/kg with Rattus norvegicus [2] amounted to 62%; in the test filed under Rattus norvegicus [1] it was 73%. The half-maximal inhibitory concentration (IC50) on Dipeptidyl peptidase 8 is above 100 µM. Also, the result in the test with Rattus norvegicus [3] was Active.

Turning to `CCN(CC#N)C(=O)[C@@H]1C[C@H](C(=O)N2CCCC2)[C@H](C)N1`, the inhibition in vivo at 0.3 mg/kg in the test listed under Rattus norvegicus [1] stood at 53%.

Consider `CC[C@@H]1N[C@H](C(=O)N2CCC[C@H]2C#N)C[C@@H]1C(=O)N(C)C`, for which, in the test listed under Rattus norvegicus [1], the inhibition in vivo at 0.3 mg/kg was determined as 45%.

For `C[C@@H]1N[C@H](C(=O)N2CCC[C@H]2C#N)C[C@@H]1C(=O)N(C)C`, the figures for the inhibition in vivo at 0.3 mg/kg with Rattus norvegicus [2] and in the test listed under Rattus norvegicus [1] were 83% and 89%, respectively.

With `CCN(CC#N)C(=O)[C@@H]1C[C@H](C(=O)NCc2ccccc2)[C@H](C)N1`, the inhibition in vivo at 0.3 mg/kg in the test listed under Rattus norvegicus [1] was found to be 31%.

Turning to `C[C@@H]1N[C@H](C(=O)N(CC#N)C2CC2)C[C@@H]1C(=O)N(C)C`, the inhibition in vivo at 0.3 mg/kg in the test listed under Rattus norvegicus [1] was 29%.

For `CCN(CC#N)C(=O)[C@@H]1C[C@H](C(=O)N2Cc3ccccc3C2)[C@H](C)N1`, in the test filed under Rattus norvegicus [1], the inhibition in vivo at 0.3 mg/kg stood at 64%.

`C=CCN(CC#N)C(=O)[C@@H]1C[C@H](C(=O)N(C)C)[C@H](C)N1`: the inhibition in vivo at 0.3 mg/kg in the test listed under Rattus norvegicus [1] was found to be 19%.

Consider `CCN(CC#N)C(=O)[C@@H]1C[C@H](C(=O)N2CCCCC2)[C@H](C)N1`, for which the inhibition in vivo at 0.3 mg/kg in the test listed under Rattus norvegicus [1] was determined as 60%.

As to `CCN(CC#N)C(=O)[C@@H]1C[C@H](C(=O)N2CCOCC2)[C@H](C)N1`, the inhibition in vivo at 0.3 mg/kg in the test listed under Rattus norvegicus [1] worked out at 65%.

Turning to `C[C@@H]1N[C@H](C(=O)N(C)CC#N)C[C@@H]1C(=O)N(C)C`, the inhibition in vivo at 0.3 mg/kg in the test filed under Rattus norvegicus [1] came to 55%. Also, the IC50 at Dipeptidyl peptidase 8 is above 100 µM.

By IC50 is commonly meant the concentration at which inhibition is half-maximal. Read a low IC50 as greater potency in that assay.

For the origin of these results see ChEMBL document CHEMBL1143890, “Discovery of long-acting N-(cyanomethyl)-N-alkyl-L-prolinamide inhibitors of dipeptidyl peptidase IV” (Bioorg Med Chem, 2008).
